{"data": "Measured values gathered from unrelated publications", "observed": "cell growth or viability"}
{"Compound": "FC(F)(F)c1ccc(-c2cc(COc3cc(C(F)(F)F)nc4ccccc34)on2)cc1", "cell line": "Z-138", "assay": "MTS", "setting": "72 h", "IC50": "> 100 µM"}
{"Compound": "Cc1cccc(N=C2C(=O)N(Cc3cccc(Cl)c3)c3ccccc32)c1", "cell line": "B16", "assay": "MTT", "setting": "48 h", "IC50": "6.71 µM"}
{"Compound": "O=c1cc(OCc2cc(-c3ccc(Cl)cc3Cl)no2)c2ccccc2o1", "cell line": "Z-138", "assay": "MTS", "setting": "72 h", "IC50": "> 100 µM"}
{"Compound": "CC(C)c1cccc(C(C)C)c1N=C1C(=O)Nc2ccccc21", "cell line": "B16", "assay": "MTT", "setting": "48 h", "IC50": "6.88 µM"}
{"Compound": "O=C(CSc1nc2ccccc2s1)N/N=C/c1ccc(OCC(=O)Nc2ccc([N+](=O)[O-])cc2)cc1", "cell line": "Z-138", "assay": "MTS", "setting": "72 h", "IC50": "3.75 µM"}
{"Compound": "O=C1Nc2ccccc2C1=Nc1cccc(Cl)c1", "cell line": "B16", "assay": "MTT", "setting": "48 h", "IC50": "> 100 µM"}
{"Compound": "Cc1cc2c(C(N)=O)cccc2n1-c1nc2c(c(NCc3ccccc3)n1)CCCN2", "cell line": "ARP-1", "setting": "72 h", "IC50": "1.3 µM"}
{"Compound": "Cc1ccc(CN2C(=O)C(=Nc3cccc(C)c3)c3ccccc32)cc1", "cell line": "B16", "assay": "MTT", "setting": "48 h", "IC50": "0.44 µM"}
{"Compound": "O=C(CSc1nc2ccccc2s1)N/N=C/c1ccc(OCC(=O)Nc2cccc(Cl)c2)cc1", "cell line": "Z-138", "assay": "MTS", "setting": "72 h", "IC50": "> 100 µM"}
{"Compound": "Cc1cc2c(C(=O)O)cccc2n1-c1nc2c(c(NCc3ccccc3)n1)CCCN2", "cell line": "ARP-1", "setting": "72 h", "IC50": "0.9 µM"}
{"Compound": "O=c1[nH]cc(F)c(=O)[nH]1", "cell line": "DLD-1", "assay": "MTT", "setting": "72 h", "IC50": "2.68 µM"}
{"Compound": "c1ccc(-c2cc(CNc3cccc4cccnc34)on2)cc1", "cell line": "Z-138", "assay": "MTS", "setting": "72 h", "IC50": "35.3 µM"}
{"Compound": "CN1CCC(NC2CCc3[nH]c4c(C(N)=O)ccc(-c5ccccc5Cl)c4c3C2)CC1 (stereo not drawn)", "cell line": "BXPC-3", "setting": "96 h", "IC50": "0.0347 µM"}
{"Compound": "Cc1nc(Nc2ncc(C(=O)Nc3c(C)cccc3Cl)s2)cc(N2CC[C@H](O)C2)n1", "cell line": "Granta-519", "assay": "ATP luminescence", "setting": "72 h", "IC50": "> 10 µM"}
{"Compound": "Clc1ccc(-c2cc(CNc3cccc4cccnc34)on2)c(Cl)c1", "cell line": "Z-138", "assay": "MTS", "setting": "72 h", "IC50": "27.9 µM"}
{"Compound": "O=C(CSc1nc2ccccc2s1)N/N=C/c1ccc(OCC(=O)Nc2cccc([N+](=O)[O-])c2)cc1", "cell line": "Z-138", "assay": "MTS", "setting": "72 h", "IC50": "> 100 µM"}
{"Compound": "N#Cc1ccc(-c2cc(COc3cc(C(F)(F)F)nc4ccccc34)on2)cc1", "cell line": "Z-138", "assay": "MTS", "setting": "72 h", "IC50": "36.7 µM"}
{"Compound": "O=C1C(=Nc2ccccc2I)c2ccccc2N1Cc1cccc(Cl)c1", "cell line": "B16", "assay": "MTT", "setting": "48 h", "IC50": "5.86 µM"}
{"Compound": "CONC(=O)c1cccc2c1cc(C)n2-c1nc2c(c(NCc3ccccc3)n1)CCCN2", "cell line": "BXPC-3", "setting": "72 h", "IC50": "1.4 µM"}
{"Compound": "O=C1Nc2ccccc2C1=Nc1ccccc1I", "cell line": "B16", "assay": "MTT", "setting": "48 h", "IC50": "7.38 µM"}
{"Compound": "FC(F)(F)c1cc(OCc2cc(-c3ccc(Cl)cc3Cl)no2)c2ccccc2n1", "cell line": "Z-138", "assay": "MTS", "setting": "72 h", "IC50": "> 100 µM"}
